Published values from different studies.
Lines come from different studies, so protocols differ.
Target: Ephrin type-A receptor 2 (EPHA2, Homo sapiens, UniProt P29317)

Compound | read-out | mode | method | concentration | endpoint | result
Cn1cncc1[C@@](O)(COc1ccc(C#N)cc1-c1ccc(OC(F)(F)F)cc1)c1ccc(C#N)cc1 | cell-free assay | – | competition with immobilised ligand | 1 µM | remaining binding | 89%
COc1ncccc1-c1cnn2ccc(N3CCN(C(=O)OC(C)C)CC3)nc12 | binding | – | competition with immobilised ligand | 1 µM | remaining binding | 79%
Cn1cc(-c2cccc(N3CCc4c(sc5c4CC(C)(C)C5)C3=O)c2CO)cc(Nc2ccncn2)c1=O | enzyme activity | inhibitor | – | 1 µM | inhibition | 16%
COc1cc(Nc2ncc(F)c(Nc3ccc4c(n3)NC(=O)C(C)(C)O4)n2)cc(OC)c1OC | binding | – | competition with immobilised ligand | 10 µM | inhibition | 90%
Nc1ncc(-c2nc(N3CCOCC3)nc(N3CCOCC3)n2)c(C(F)F)n1 | cell-free assay | – | competition with immobilised ligand | 10 µM | remaining binding | 94%
N#CC1(c2ccccn2)CCN(Cc2cc(C(=O)O)c(=O)n3ccccc23)CC1 | cell-free assay | – | competition with immobilised ligand | 1 µM | remaining binding | 83%
O=c1[nH]c2ccccc2n1C1CCN(Cc2ccc(-c3[nH]c4cc5ncnc5cc4nc3-c3ccccc3)cc2)CC1 | cell-free assay | – | – | 0.5 µM | remaining signal | 103%
Cc1nn(C)cc1-c1nc2c(N3CCN(Cc4ccc(Cl)cc4)CC3)c(Cl)cnc2[nH]1 | binding | – | competition with immobilised ligand | 1 µM | remaining binding | 100%
CC(C)(C)c1cc(C=C(C#N)C#N)cc(Br)c1O | enzyme activity | inhibitor | – | 0.5 µM | remaining activity | 105%
Cn1cc(-c2cc(F)cc(N3CCn4c(cc5c4CCCC5)C3=O)c2CO)cc(Nc2ccc(N3CCN(C4COC4)CC3)cn2)c1=O | enzyme activity | inhibitor | – | 0.1 µM | inhibition | -1%
